# Experimental data from BindingDB's records for doi:10.1021/jm00042a007 (Merck Research Laboratories, 1994).
# Bridge positions count the residues as written; N and C are the ends. Peptide text beside a SMILES is read from it.
# Molecular target: Integrin alpha-IIb/beta-3 (Homo sapiens, UniProt P08514+P05106)
# Experiment: Inhibition of platelet aggregation as the concentration necessary to inhibit the change in light.
# Method in brief: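 Human gel-filtered platelets at 2 × 10^8/mL were mixed with 0.1 mg/mL human fibrinogen, 1 mM CaCl2 and compound, then aggregated with 10 µM ADP. Light transmittance was compared between control and treated samples.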
# Chain of Integrin alpha-IIb/beta-3 (P05106 27-788 limits assumed): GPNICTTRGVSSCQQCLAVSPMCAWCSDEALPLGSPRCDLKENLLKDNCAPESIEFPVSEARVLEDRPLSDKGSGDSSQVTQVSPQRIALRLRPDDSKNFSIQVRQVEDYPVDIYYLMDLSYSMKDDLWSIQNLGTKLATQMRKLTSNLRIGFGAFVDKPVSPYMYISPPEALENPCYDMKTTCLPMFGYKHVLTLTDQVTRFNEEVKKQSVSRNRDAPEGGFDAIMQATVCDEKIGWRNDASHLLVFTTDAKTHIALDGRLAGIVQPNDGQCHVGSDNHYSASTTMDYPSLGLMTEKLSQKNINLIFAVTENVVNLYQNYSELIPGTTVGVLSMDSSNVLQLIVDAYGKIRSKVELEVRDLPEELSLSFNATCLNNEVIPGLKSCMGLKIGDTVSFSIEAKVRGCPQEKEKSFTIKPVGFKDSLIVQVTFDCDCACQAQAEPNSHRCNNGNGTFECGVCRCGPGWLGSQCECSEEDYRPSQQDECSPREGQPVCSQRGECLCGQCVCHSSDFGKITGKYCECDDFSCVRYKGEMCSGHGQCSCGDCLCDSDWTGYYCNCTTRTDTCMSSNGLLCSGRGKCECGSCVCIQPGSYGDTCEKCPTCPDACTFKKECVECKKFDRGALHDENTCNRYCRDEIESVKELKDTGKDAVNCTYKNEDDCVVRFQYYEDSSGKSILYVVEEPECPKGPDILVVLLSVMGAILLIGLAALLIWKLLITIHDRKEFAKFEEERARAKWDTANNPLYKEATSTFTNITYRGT
# Chain of Integrin alpha-IIb/beta-3 (P08514 32-887 limits assumed): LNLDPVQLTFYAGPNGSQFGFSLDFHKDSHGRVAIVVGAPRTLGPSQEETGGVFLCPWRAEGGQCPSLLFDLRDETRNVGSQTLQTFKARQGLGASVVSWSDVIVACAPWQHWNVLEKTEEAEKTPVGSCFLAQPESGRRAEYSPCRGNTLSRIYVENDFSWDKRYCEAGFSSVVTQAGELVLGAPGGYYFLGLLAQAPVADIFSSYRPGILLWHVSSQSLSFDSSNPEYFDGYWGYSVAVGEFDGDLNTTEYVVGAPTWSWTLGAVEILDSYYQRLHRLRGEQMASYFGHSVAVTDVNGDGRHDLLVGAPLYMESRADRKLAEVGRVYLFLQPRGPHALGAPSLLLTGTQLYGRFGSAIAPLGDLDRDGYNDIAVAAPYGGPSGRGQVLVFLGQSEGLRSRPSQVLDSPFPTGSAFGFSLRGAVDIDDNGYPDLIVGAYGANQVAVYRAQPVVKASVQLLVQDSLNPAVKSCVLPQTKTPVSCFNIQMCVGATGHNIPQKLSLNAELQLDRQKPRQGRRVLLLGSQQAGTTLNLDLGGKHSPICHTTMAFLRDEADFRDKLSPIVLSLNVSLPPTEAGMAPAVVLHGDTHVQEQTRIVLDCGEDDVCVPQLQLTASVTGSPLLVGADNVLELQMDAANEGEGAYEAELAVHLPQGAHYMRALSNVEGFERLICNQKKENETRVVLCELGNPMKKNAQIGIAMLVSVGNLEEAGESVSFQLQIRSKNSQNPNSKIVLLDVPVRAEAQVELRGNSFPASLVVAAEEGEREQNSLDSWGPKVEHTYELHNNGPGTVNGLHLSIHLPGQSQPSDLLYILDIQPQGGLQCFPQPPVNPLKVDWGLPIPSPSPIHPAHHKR
# Chain of Integrin alpha-IIb/beta-3 (P08514 891-1039 limits assumed): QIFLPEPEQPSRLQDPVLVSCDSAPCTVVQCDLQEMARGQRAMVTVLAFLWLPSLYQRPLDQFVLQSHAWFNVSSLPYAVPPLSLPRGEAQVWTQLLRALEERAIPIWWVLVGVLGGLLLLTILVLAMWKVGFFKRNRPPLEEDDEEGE
row,Structure (SMILES),IC50 [µM]
1,CCCCCC(=O)N[C@@H](Cc1ccc(OCCCCCCN)cc1)C(=O)O,5
2,NCCCCCCOc1ccc(C[C@H](NS(=O)(=O)Cc2ccccc2)C(=O)O)cc1,1.9
3,O=C(N[C@@H](Cc1ccc(OCCCc2ccccc2)cc1)C(=O)O)OCc1ccccc1,> 1000
4,N=C(N)NCCC[C@H](N)C(=O)NCC(=O)N[C@@H](CC(=O)O)C(=O)N[C@@H](Cc1c[nH]c2ccccc12)C(=O)O [2-[1-[1-amino-4-amino(imino)methylamino-(1S)-butylcarboxamidomethylcarboxamido]-2-carboxy-(1S)-ethylcarboxamido]-3-(1H-3-indolyl)-(2S)-propanoic acid] (H-RGDW-OH),1.7
5,NCCCCCCCCOc1ccc(C[C@H](NC(=O)OCc2ccccc2)C(=O)O)cc1 [3-[4-(8-Amino-octyloxy)-phenyl]-2-benzyloxycarbonylamino-propionic acid],38
6,"CC(=O)N[C@H]1CSSC[C@@H](C(=O)O)NC(=O)[C@H](CC(=O)O)NC(=O)CNC(=O)[C@H](CCCNC(=N)N)NC1=O [(4S,7R,13R,16S)-16-Acetylamino-7-carboxymethyl-13-(3-guanidino-propyl)-6,9,12,15-tetraoxo-1,2-dithia-5,8,11,14-tetraaza-cycloheptadecane-4-carboxylic acid] (Ac-CRGDC-OH; disulfide 1-5)",0.68
7,O=C(O)[C@H](Cc1ccc(OCCCCC2CCNCC2)cc1)NS(=O)(=O)CCc1ccccc1 [(S)-2-(2-Phenyl-ethanesulfonylamino)-3-[4-(4-piperidin-4-yl-butoxy)-phenyl]-propionic acid],0.029
8,O=C(CCc1ccccc1)N[C@@H](Cc1ccc(OCCCCC2CCNCC2)cc1)C(=O)O [(S)-2-(3-Phenyl-propionylamino)-3-[4-(4-piperidin-4-yl-butoxy)-phenyl]-propionic acid],0.1
9,O=C(O)[C@H](Cc1ccc(OCCCCC2CCNCC2)cc1)NS(=O)(=O)/C=C/c1ccccc1 [(S)-2-((E)-2-Phenyl-ethenesulfonylamino)-3-[4-(4-piperidin-4-yl-butoxy)-phenyl]-propionic acid],0.043
10,CC(=O)N[C@@H](Cc1ccc(OCCCCC2CCNCC2)cc1)C(=O)O [(S)-2-Acetylamino-3-[4-(4-piperidin-4-yl-butoxy)-phenyl]-propionic acid],0.5
11,CC(=O)N[C@@H](Cc1ccc(OCCCCCCN)cc1)C(=O)O [(S)-2-Acetylamino-3-[4-(6-amino-hexyloxy)-phenyl]-propionic acid],18
12,O=C(O)[C@H](Cc1ccc(OCCCCC2CCNCC2)cc1)NS(=O)(=O)c1ccccc1 [(S)-2-Benzenesulfonylamino-3-[4-(4-piperidin-4-yl-butoxy)-phenyl]-propionic acid],0.018
13,O=C(N[C@@H](Cc1ccc(OCCCC2CCNCC2)cc1)C(=O)O)OCc1ccccc1 [(S)-2-Benzyloxycarbonylamino-3-[4-(3-piperidin-4-yl-propoxy)-phenyl]-propionic acid],6.2
14,CC(C)(C)NCCCOc1ccc(C[C@H](NC(=O)OCc2ccccc2)C(=O)O)cc1 [(S)-2-Benzyloxycarbonylamino-3-[4-(3-tert-butylamino-propoxy)-phenyl]-propionic acid],28
15,O=C(N[C@@H](Cc1ccc(OCCCCN2CCNCC2)cc1)C(=O)O)OCc1ccccc1 [(S)-2-Benzyloxycarbonylamino-3-[4-(4-piperazin-1-yl-butoxy)-phenyl]-propionic acid],0.5
16,O=C(N[C@@H](Cc1ccc(OCCCCCN2CCNCC2)cc1)C(=O)O)OCc1ccccc1 [(S)-2-Benzyloxycarbonylamino-3-[4-(5-piperazin-1-yl-pentyloxy)-phenyl]-propionic acid],1.1
17,O=C(N[C@@H](Cc1ccc(OC/C=C/CC2CCNCC2)cc1)C(=O)O)OCc1ccccc1 [(S)-2-Benzyloxycarbonylamino-3-[4-((E)-4-piperidin-4-yl-but-2-enyloxy)-phenyl]-propionic acid],0.24
18,"CC(C)(C)CC(C)(C)NCCCOc1ccc(C[C@H](NC(=O)OCc2ccccc2)C(=O)O)cc1 [(S)-2-Benzyloxycarbonylamino-3-{4-[3-(1,1,3,3-tetramethyl-butylamino)-propoxy]-phenyl}-propionic acid]",> 100
19,CN1CCN(CCCOc2ccc(C[C@H](NC(=O)OCc3ccccc3)C(=O)O)cc2)CC1 [(S)-2-Benzyloxycarbonylamino-3-{4-[3-(4-methyl-piperazin-1-yl)-propoxy]-phenyl}-propionic acid],5.2
20,CS(=O)(=O)N[C@@H](Cc1ccc(OCCCCC2CCNCC2)cc1)C(=O)O [(S)-2-Methanesulfonylamino-3-[4-(4-piperidin-4-yl-butoxy)-phenyl]-propionic acid],0.063
21,CCCCC(=O)N[C@@H](Cc1ccc(OCCCCC2CCNCC2)cc1)C(=O)O [(S)-2-Pentanoylamino-3-[4-(4-piperidin-4-yl-butoxy)-phenyl]-propionic acid],0.047
22,CCCCS(=O)(=O)N[C@H](CC(=O)O)Cc1ccc(OCCCC2CCNCC2)cc1 [(S)-3-(Butane-1-sulfonylamino)-4-[4-(3-piperidin-4-yl-propoxy)-phenyl]-butyric acid],0.6
23,CCCCS(=O)(=O)N[C@H](CC(=O)O)Cc1ccc(OCCCCC2CCNCC2)cc1 [(S)-3-(Butane-1-sulfonylamino)-4-[4-(4-piperidin-4-yl-butoxy)-phenyl]-butyric acid],0.14
24,CCCS(=O)(=O)N[C@@H](Cc1ccc(OCCCCC2CCNCC2)cc1)C(=O)O [(S)-3-[4-(4-Piperidin-4-yl-butoxy)-phenyl]-2-(propane-1-sulfonylamino)-propionic acid],0.023
25,O=C(O)[C@H](Cc1ccc(OCCCCC2CCNCC2)cc1)NS(=O)(=O)c1cccs1 [(S)-3-[4-(4-Piperidin-4-yl-butoxy)-phenyl]-2-(thiophene-2-sulfonylamino)-propionic acid],0.015
26,CCC(=O)N[C@@H](Cc1ccc(OCCCCC2CCNCC2)cc1)C(=O)O [(S)-3-[4-(4-Piperidin-4-yl-butoxy)-phenyl]-2-propionylamino-propionic acid],0.105
27,NCCCCCCOc1ccc(C[C@H](NC(=O)c2ccccc2)C(=O)O)cc1 [(S)-3-[4-(6-Amino-hexyloxy)-phenyl]-2-benzoylamino-propionic acid],10
28,CCCC(=O)N[C@@H](Cc1ccc(OCCCCCCN)cc1)C(=O)O [(S)-3-[4-(6-Amino-hexyloxy)-phenyl]-2-butyrylamino-propionic acid],5.7
